PLCb3 inh: inhibitors of human phospholipase C beta3; Purified PLC-beta3, fluorogenic substrate, fluorescence; inhibition, % at 12.2 µM; 0.18% of 370,000 active; in the data active = inhibition above about 11%;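 also: 0% = median of compound wells on plate and 100% = full blocker control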
ADAM10 inh: inhibits human ADAM10 | recombinant ADAM10, EDANS/DABCYL FRET peptide cleavage, 3 h | inhibition, % at 7 µM | 0.62% of 370,000 active | AID 720582;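 active = inhibition above a per-campaign cutoff equal to the mean of compounds falling between control-based bounds plus 3 SD, cut at about 20% in these data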;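 also: 0% = DMSO wells while the 100% control is not disclosed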
PLCg1 inh: blocks human PLC-gamma1 enzyme activity | P19174 | purified PLC-gamma1, fluorogenic substrate, fluorescence | inhibition, % at 12.2 µM | 0.84% of 370,000 active; in the data active = inhibition above about 9.5%
Tb MetRS inh: Trypanosoma brucei MetRS inhibition. inhibition, % at 11.9 µM. 0.4% of 360,000 active. purified T. brucei MetRS, ATP depletion, Kinase-Glo luminescence;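 active = inhibition above a per-plate cutoff of the control wells' mean inhibition plus 3 SD, cut at about 5.5% in these data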;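 also: 0% = DMSO wells median and 100% = median of wells with control inhibitor compound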
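Material: parasite MetRS enzyme / Replication: singlicate, one well per compound / Signal: luminescence of leftover ATP / Schedule: 2 h aminoacylation at 25 °C after 15 min preincubation / Medium: HEPES-MgCl2-KCl buffer plus DTT, spermine, BSA, pyrophosphatase / Doses: 11.9 µM single point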
ADAM17 inh: ADAM17 inhibition, QFRET primary screen | AID 720648 | inhibition, % at 6.95 µM | recombinant ADAM17, EDANS/DABCYL FRET peptide cleavage | 0.83% of 370,000 active | P78536;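 active = inhibition above the mean of compounds lying between control limits plus 3 SD, set per campaign, cut at about 8.5% in these data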;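 also: 0% = DMSO-only wells as the low control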
ADAM10 confirm: human ADAM10 inhibition, confirmation; shares compounds with ADAM10 inh; ADAM10 QFRET peptide cleavage, EDANS fluorescence; inhibition, % at 6.95 µM; 1% of 2,100 active; AID 743208;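 active = inhibition above about 20% chosen separately for each screening run, limit read from the data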;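 also: 0% = DMSO wells and 100% = marimastat wells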
ADAM17 ctr: ADAM17 inhibition, counter-screen for ADAM10 exosite hits | inhibition, % at 6.95 µM | ADAM17 QFRET peptide cleavage, EDANS fluorescence | shares compounds with ADAM10 inh | 0.5% of 2,100 active;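 active = mean triplicate inhibition above the solvent-only control wells' mean plus 3 SD, cut at about 12% in these data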;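 also: 0% = DMSO wells and 100% = marimastat wells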
* = called active by the depositor; i = inactive; / = no result shown. The list is not random: actives were taken first. Their share in the collection is about 2.3%.

SMILES	PLCb3 inh	ADAM10 inh	PLCg1 inh	Tb MetRS inh	ADAM17 inh	ADAM10 confirm	ADAM17 ctr
Cc1ccccc1C(=O)NNC(=S)NC(=O)c1ccc(Cl)cc1Cl	-1	6	0	0	3	/	/
COc1ccc(NC(=O)Cc2coc3cc(C)c(C(C)C)cc23)cc1S(=O)(=O)N1CCOCC1	-7	22*	1	0	7	4	1
N#CCCN(C(=O)COC(=O)c1ccc(S(=O)(=O)Nc2ccccc2)cc1)c1ccccc1	2	7	2	0	2	/	/
CSCCC(NC(=O)c1ccc(Cl)cc1Cl)C(=O)NNC(=O)c1ccncc1 (configuration not stated)	-1	-7	-3	0	-2	/	/
OCC1(CCc2ccccc2)CCN(C/C=C/c2ccccc2)CC1	-3	14	3	0	0	/	/
Cc1ccc2oc(=O)c(/C=C(\O)c3ccco3)nc2c1	-13	21*	0	0	1	1	-1
O=C(CCc1nc(-c2ccccc2)no1)NCc1ccccc1CN1CCOCC1	-8	-16	-1	0	-3	/	/
COc1ccccc1Nc1ccc(NC(=O)c2cccc([N+](=O)[O-])c2C)cc1	-6	35*	1	-1	8	13	4
OC(c1ccccc1)(c1nc(/C=C/c2ccccc2)cs1)C(F)(F)F (configuration not stated)	4	21*	1	0	7	8	3
CC(C)C[C@H](NC(=O)c1[nH]cnc1C(=O)N[C@H](C)c1ccccc1)C(=O)OC(C)(C)C	4	25*	1	0	9	4	2
O=c1cc(CO)occ1OCc1cccc(F)c1	7	0	9	0	0	/	/
O=C(CSc1nc2ccc(NC(=O)c3ccccc3C(=O)O)cc2s1)Nc1c(Cl)cccc1Cl	-24	20*	-5	1	4	0	1
Oc1ccccc1-c1cc(-c2cccc(F)c2)n[nH]1	0	21*	5	-1	5	4	1
Cc1ccc(-c2noc(CN(C(=O)C(c3ccccc3)c3ccccc3)C(C)C)n2)cc1	3	20*	8	-1	5	2	1
O=C(Cn1c(CO)nc2ccccc21)NCc1ccc2c(c1)OCO2	-7	2	2	3	-2	/	/
O=[N+]([O-])c1ccc(COc2ccccc2CO)cc1	1	11	5	/	4	/	/
COc1cccc(/C=C/C(=O)OCCN2C(=O)c3ccccc3C2=O)c1	-15	-12	-7	-1	-5	/	/
O=S(=O)(NC1CCCCC1NS(=O)(=O)c1ccc(F)cc1)c1ccc(F)cc1 (configuration not stated)	2	20*	7	-1	2	1	1
COc1ccc(N2CCN(Cc3nc(N)nc(Nc4ccc(C)c(Cl)c4)n3)CC2)cc1	3	21*	1	-1	5	1	0
CCCOc1ccc(N2C(=O)CC(SCCc3nc4ccccc4[nH]3)C2=O)cc1 (configuration not stated)	3	-4	-1	2	2	/	/
CCn1c(-c2csc3c2CCCC3)n[nH]c1=S	-3	18	6	0	-6	/	/
COc1cccc(-c2cnc(C(O)c3cccc(OC)c3)[nH]2)c1 (configuration not stated)	-1	-1	0	0	-2	/	/
CCCCn1c(N)c(N(CC(C)C)C(=O)CSc2nnc(C)n2-c2ccccc2)c(=O)[nH]c1=O	-11	-24	1	0	-2	/	/
O=C(Cc1cccc(C(F)(F)F)c1)Nc1cccc(S(=O)(=O)N2CCCC2)c1	-26	20*	4	3	3	1	1
CCOC(=O)C1(C)NC(c2cccs2)C2C(=O)N(c3ccc(C)cc3)C(=O)C21 (configuration not stated)	1	0	1	0	-1	/	/
SMILES	PLCb3 inh	ADAM10 inh	PLCg1 inh	Tb MetRS inh	ADAM17 inh	ADAM10 confirm	ADAM17 ctr
O=C(COc1ccccc1F)c1ccc(O)cc1O	-1	-4	0	0	-2	/	/
O=C(NNC(=O)c1cc(-c2ccc(Cl)cc2)nc2ccccc12)c1csc(N2CCOCC2)n1	-35	29*	-29	0	7	12	5
COc1cc(-n2c(C)nc3cc(C(=O)N4CCN(C(C)=O)CC4)ccc32)cc(OC)c1OC	1	-13	-1	/	3	/	/
COc1cc2c(cc1OC)C(c1ccccc1)N(C(=O)c1ccccc1F)CC2 (configuration not stated)	2	21*	8	0	-1	1	0
CCN(CC)C(=O)C1CCCN(Cc2cccc(F)c2)C1 (configuration not stated)	3	79*	2	0	-1	1	0
CCCCNC(=O)C[C@H]1C[C@@]2(C(=O)OC)C(=C[C@H](C3CCCC3)O[C@@H]2C)N(Cc2cccc3ccccc23)C1=O	5	24*	6	/	6	7	2
COC(=O)CSc1nnc(-c2ccc(NS(=O)(=O)c3c(C(C)C)cc(C(C)C)cc3C(C)C)cc2)o1	-11	21*	-6	/	8	10	3
COc1cc(Sc2ccc(C)cc2)c(OC)cc1N	-9	30*	-6	-1	-1	2	1
Cc1cc(C)cc(C(O)c2ncc(-c3ccccc3C(F)(F)F)[nH]2)c1 (configuration not stated)	4	5	0	1	0	/	/
CC(C)CSCC1OC(n2cnc3c(N)nccc32)C(O)C1O (configuration not stated)	-2	-13	5	0	-4	/	/
CC(=O)c1ccc(NC(=O)CNc2cc(S(=O)(=O)N3CCOCC3)ccc2N2CCCC2)cc1	-18	2	-6	0	-3	/	/
CC(C)(C)c1ccc(S(=O)(=O)Nc2ccc(C(=O)N3CCCC3)cc2)cc1	-8	5	7	0	0	/	/
COc1ccc(N2CCN(C(=O)CN(c3ccc(OC)cc3)S(=O)(=O)c3ccccc3)CC2)cc1	-7	21*	0	0	1	3	-1
O=C(NCCC(c1ccccc1)c1ccccc1)c1ccc(Br)o1	3	7	1	-1	1	/	/
C[C@@H]1CN([C@@H](C)CO)S(=O)(=O)c2ccc(Br)cc2O[C@H]1CN(C)C(=O)Nc1ccc(C(F)(F)F)cc1	-1	21*	0	-2	8	4	1
CC(=O)Nc1cccc(C(=O)OC(C(=O)c2ccc(C)cc2)c2ccccc2)c1 (configuration not stated)	-1	25*	-1	-1	7	5	2
Cc1cccc(-c2noc(CNC(=O)c3ccc4c(c3)OCO4)n2)c1	-12	23*	-1	-1	2	0	1

Screens (PubChem BioAssay)
